In ChEMBL document CHEMBL1275600, “Prophylactic activity of intramuscular peramivir in mice infected with a recombinant influenza A/WSN/33 (H1N1) virus containing the H274Y neuraminidase mutation” (Antimicrob Agents Chemother, 2010):
The source made the active and inactive calls. The calls are words filed in the database; no cut-off is given here.

How the values were obtained:
Influenza A virus [1] = assay: Antiviral activity against recombinant Influenza A/WSN/33 (H1N1) virus infected in BALB/c mouse assessed as survival of mouse at 45 mg/kg, im administered as single dose; format: functional, organism-based; set-up: dose 45 mg/kg; details: A/WSN/1933(H1N1)
Outline: (§1)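 Male BALB/c mice, 6–8 weeks old and 20–25 g, were randomized by weight, 4 per cage, in groups of 12. Drug at 50 mg/ml in saline buffered to pH 3.0 was given by IM hip injection, first dose 1 h before challenge. Mice were infected intranasally under isoflurane with 8 × 10^3 PFU of cell-grown recombinant virus in 30 μl PBS. Mortality was recorded daily for 14 days.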

Influenza A virus [2] = assay: Antiviral activity against recombinant Influenza A/WSN/33 (H1N1) virus infected in BALB/c mouse assessed as survival of mouse at 90 mg/kg, im administered as single dose; format: functional, organism-based; set-up: dose 90 mg/kg; details: A/WSN/1933(H1N1); outline: as §1
Influenza A virus [3] = assay: Antiviral activity against recombinant Influenza A/WSN/33 (H1N1) virus infected in BALB/c mouse assessed as survival of mouse at 45 mg/kg, im once daily for 5 days; format: functional, organism-based; set-up: dose 45 mg/kg; details: A/WSN/1933(H1N1); outline: as §1
Mus musculus [4] = assay: Toxicity against BALB/c mouse assessed as mortality at 45 mg/kg, im once daily for 5 days measured after 14 days; format: organism-based; set-up: dose 45 mg/kg, route intramuscular; details: in vivo, 336 h
Outline: (§2)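 Uninfected male BALB/c mice, 6 per group, received IM drug at 45 mg/kg once daily for 5 days, dissolved at 50 mg/ml in pH 3.0 buffered saline, or PBS. Body weight and mortality were monitored daily for 14 days.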

Mus musculus [5] = assay: Toxicity against recombinant Influenza A/WSN/33 (H1N1) virus infected BALB/c mouse assessed as weight loss at 45 mg/kg, im once daily for 5 days measured after 14 days; format: organism-based; set-up: dose 45 mg/kg, route intramuscular; details: in vivo, 336 h
Outline: (§3)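 Male BALB/c mice, groups of 12, received IM drug at 50 mg/ml in pH 3.0 buffered saline, starting 1 h before intranasal infection with 8 × 10^3 PFU of recombinant virus. Body weight was monitored daily for 14 days. Mean weight loss was compared across regimens by one-way ANOVA, with uninfected PBS-treated mice as reference.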

Mus musculus [6] = assay: Toxicity against recombinant Influenza A/WSN/33 (H1N1) virus infected BALB/c mouse assessed as weight loss at 45 mg/kg, im administered as single dose and measured after 14 days; format: organism-based; set-up: dose 45 mg/kg, route intramuscular; details: in vivo, 336 h; outline: as §3
Mus musculus [7] = assay: Toxicity against recombinant Influenza A/WSN/33 (H1N1) virus infected BALB/c mouse assessed as weight loss at 90 mg/kg, im administered as single dose and measured after 14 days; format: organism-based; set-up: dose 90 mg/kg, route intramuscular; details: in vivo, 336 h; outline: as §3
Mus musculus [8] = assay: Toxicity against BALB/c mouse assessed as weight loss in mouse at 45 mg/kg, im once daily for 5 days measured after 14 days; format: organism-based; set-up: dose 45 mg/kg, route intramuscular; details: in vivo, 336 h; outline: as §2
Influenza A virus [9] = assay: Antiviral activity against Influenza A/WSN/33 (H1N1) virus infected in mouse assessed as survival rate at 10 mg/kg, im administered 4 days before viral challenge; format: functional; details: A/WSN/1933(H1N1), route intramuscular
Influenza A virus [10] = assay: Antiviral activity against Influenza A/WSN/33 (H1N1) virus infected in mouse assessed as survival rate at 10 mg/kg, po administered 4 days before viral challenge; format: functional; details: A/WSN/1933(H1N1)
[11] = Cmax in mouse at 30 mg/kg, im administered as single dose and measured after 30 mins; format: ADME, organism-based; set-up: dose 30 mg/kg, route intramuscular; details: in vivo
[12] = Cmax in mouse at 30 mg/kg, im administered as single dose and measured after 24 hrs; format: ADME, organism-based; set-up: dose 30 mg/kg, route intramuscular; details: in vivo
[13] = target: Neuraminidase (Influenza A virus (strain A/Wilson-Smith/1933 H1N1) (Influenza A virus(strain A/WS/1933 H1N1))) (UniProt P03470); details: Influenza A virus (A/WSN/1933(H1N1)); 10 mg/kg
Chain of Neuraminidase (Influenza A virus (strain A/Wilson-Smith/1933 H1N1) (Influenza A virus(strain A/WS/1933 H1N1))) (P03470 whole entry): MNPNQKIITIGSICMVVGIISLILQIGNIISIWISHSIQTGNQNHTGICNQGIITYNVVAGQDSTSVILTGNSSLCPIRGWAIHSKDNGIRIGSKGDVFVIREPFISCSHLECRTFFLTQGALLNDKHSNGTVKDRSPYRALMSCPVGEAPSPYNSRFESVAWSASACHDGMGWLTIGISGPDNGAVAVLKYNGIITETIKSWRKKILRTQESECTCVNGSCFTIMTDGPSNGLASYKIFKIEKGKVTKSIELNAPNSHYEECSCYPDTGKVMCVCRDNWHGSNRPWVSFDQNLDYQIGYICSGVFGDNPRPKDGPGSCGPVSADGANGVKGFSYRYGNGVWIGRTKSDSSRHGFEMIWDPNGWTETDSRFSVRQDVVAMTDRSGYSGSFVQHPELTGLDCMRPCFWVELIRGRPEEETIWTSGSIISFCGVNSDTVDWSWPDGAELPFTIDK

[14] = target: Neuraminidase (Influenza A virus (strain A/Wilson-Smith/1933 H1N1) (Influenza A virus(strain A/WS/1933 H1N1))) (UniProt P03470); details: Influenza A virus (A/WSN/1933(H1N1)); 2 to 20 mg/kg

For `CCC(CC)[C@H](NC(C)=O)[C@@H]1[C@H](O)[C@@H](C(=O)O)C[C@H]1NC(=N)N` [PERAMIVIR ANHYDROUS], the Activity (Influenza A virus [1]) was “Active”, the Activity (Influenza A virus [2]) was “Active” and the Activity (Influenza A virus [3]) was “Active”. The Activity (Mus musculus [4]) was “Non-toxic”, the Activity (Mus musculus [5]) was “Non-toxic” and the Activity (Mus musculus [6]) was “Non-toxic”. The Activity (Mus musculus [7]) was “Non-toxic”, the Activity (Mus musculus [8]) was “Non-toxic” and the survival at 10 mg/kg (Influenza A virus [9]) was 100%. It also gave a survival at 10 mg/kg (Influenza A virus [10]) of 50%, a Cmax [11] of 17700 ng/mL and a Cmax [12] of 29.3 ng/mL. The T1/2 [13] was > 24 h and the T1/2 [14] was 1.25 h.
